# Data published in ChEMBL document CHEMBL1138544, “Solution-phase parallel synthesis and evaluation of anticonvulsant activity of N-substituted-3,4-dihydroisoquinoline-2(1H)-carboxamides” (2009).
# Columns and labels:
# [1] = tested on: Mus musculus; assay: Anticonvulsant activity against audiogenic clonus seizures in ip dosed DBA/2 mouse epilepsy model administered 30 mins before auditory simulation; type: functional; settings: DBA/2, ip
# Outline: (§1)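 DBA/2 mice (sound-seizure susceptible), 8e12 g, 22e25 days old, either sex, groups of 10. Vehicle or each dose given 30 min before auditory stimulation. Latency to and incidence of each seizure phase scored. ED50 for each phase taken from dose-response curves fitted by the Litchfield and Wilcoxon method.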
# [2] = tested on: Mus musculus; assay: Anticonvulsant activity against audiogenic tonus seizures in ip dosed DBA/2 mouse epilepsy model administered 30 mins before auditory simulation; type: functional; settings: DBA/2, ip; outline: as §1
Compound,ED50 [1] [mg/kg],ED50 [2] [mg/kg]
COc1cc2c(cc1OC)C(c1ccc(Br)cc1)N(C(=O)CN1CCCCC1)CC2 (centres undefined),5.99,3.86
CCNC(=O)N1CCc2cc(OC)c(OC)cc2C1c1ccccc1 (centres undefined),32.5,11.9
CCNC(=O)N1CCc2cc(OC)c(OC)cc2C1c1ccc(Cl)cc1 (centres undefined),30.4,14.2
CCNC(=O)N1CCc2cc(OC)c(OC)cc2C1c1ccc(F)cc1 (centres undefined),> 35,> 35
CCCCNC(=O)N1CCc2cc(OC)c(OC)cc2C1c1ccc(Cl)cc1 (centres undefined),> 35,16.5
CCCCNC(=O)N1CCc2cc(OC)c(OC)cc2C1c1ccc(F)cc1 (centres undefined),> 35,13.7
COc1cc2c(cc1OC)C(c1ccccc1)N(C(=O)NC(C)(C)C)CC2 (centres undefined),27.5,13.9
COc1cc2c(cc1OC)C(c1ccc(Cl)cc1)N(C(=O)NC1CCCC1)CC2 (centres undefined),> 35,12.1
COc1cc2c(cc1OC)C(c1ccc(F)cc1)N(C(=O)NC(C)C)CC2 (centres undefined),> 35,17.3
CCCCNC(=O)N1CCc2cc(OC)c(OC)cc2C1c1ccccc1 (centres undefined),31.7,11
COc1cc2c(cc1OC)C(c1ccc(Br)cc1)N(C(=O)NC(C)(C)C)CC2 (centres undefined),> 35,16.9
COc1cc2c(cc1OC)C(c1ccccc1)N(C(=O)NC1CCCCC1)CC2 (centres undefined),26.9,9.38
CCCCNC(=O)N1CCc2cc(OC)c(OC)cc2C1c1ccc(Br)cc1 (centres undefined),> 35,15.5
COc1cc2c(cc1OC)C(c1ccc(Cl)cc1)N(C(=O)NC(C)(C)C)CC2 (centres undefined),30.6,13.8
COc1cc2c(cc1OC)C(c1ccccc1)N(C(=O)NC1CCCC1)CC2 (centres undefined),> 35,15.1
COc1cc2c(cc1OC)C(c1ccc(Br)cc1)N(C(=O)NC1CCCCC1)CC2 (centres undefined),> 35,19.3

Compound,ED50 [1] [mg/kg],ED50 [2] [mg/kg]
CCCNC(=O)N1CCc2cc(OC)c(OC)cc2C1c1ccc(Cl)cc1 (centres undefined),> 35,23.4
CCCNC(=O)N1CCc2cc(OC)c(OC)cc2C1c1ccc(F)cc1 (centres undefined),> 35,26.9
COc1cc2c(cc1OC)C(c1ccccc1)N(C(=O)NC(C)C)CC2 (centres undefined),> 35,> 35
COc1cc2c(cc1OC)C(c1ccc(Cl)cc1)N(C(=O)NC1CCCCC1)CC2 (centres undefined),> 35,14.2
COc1cc2c(cc1OC)C(c1ccc(Br)cc1)N(C(=O)NC1CCCC1)CC2 (centres undefined),> 35,14.7
COc1cc2c(cc1OC)C(c1ccc(Cl)cc1)N(C(=O)NC(C)C)CC2 (centres undefined),> 35,26.1
COc1cc2c(cc1OC)C(c1ccc(F)cc1)N(C(=O)NC1CCCC1)CC2 (centres undefined),27.7,7.24
COc1cc2c(cc1OC)C(c1ccc(Br)cc1)N(C(=O)NC(C)C)CC2 (centres undefined),> 35,23.6
COc1cc2c(cc1OC)C(c1ccc(F)cc1)N(C(=O)NC(C)(C)C)CC2 (centres undefined),> 35,18.7
CCCNC(=O)N1CCc2cc(OC)c(OC)cc2C1c1ccc(Br)cc1 (centres undefined),> 35,31.2
COc1cc2c(cc1OC)C(c1ccc(F)cc1)N(C(=O)NC1CCCCC1)CC2 (centres undefined),> 35,> 35
CCNC(=O)N1CCc2cc(OC)c(OC)cc2C1c1ccc(Br)cc1 (centres undefined),> 35,> 35
CCCNC(=O)N1CCc2cc(OC)c(OC)cc2C1c1ccccc1 (centres undefined),> 35,18.1
COc1cc2c(cc1OC)C(c1ccc(Cl)cc1)N(C(C)=O)CC2 (centres undefined),2.25,1.22
NCC1(CC(=O)O)CCCCC1 [GABAPENTIN],> 35,21.5
CCCC(CCC)C(=O)O [VALPROIC ACID],20.3,9.9
